For one data set, the target named is Neutrophil collagenase (Homo sapiens, UniProt P22894). Nature of the data set: Inhibition of MMP8 by fluorimetric assay. Summed up:
(§1)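 Enzyme source was the catalytic domain of each MMP. Inhibition was reported as Ki values.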

The target in another data set is Collagenase 3 (Homo sapiens, UniProt P45452). In words: Inhibition of MMP13 by fluorimetric assay. Summed up:
as §1

The nature of data set [1]: Solubility of the compound in water. In kind it is physicochemical.
A further data set deals with T1, Interstitial collagenase (Homo sapiens, UniProt P03956).
T1 sequence (P03956 whole entry): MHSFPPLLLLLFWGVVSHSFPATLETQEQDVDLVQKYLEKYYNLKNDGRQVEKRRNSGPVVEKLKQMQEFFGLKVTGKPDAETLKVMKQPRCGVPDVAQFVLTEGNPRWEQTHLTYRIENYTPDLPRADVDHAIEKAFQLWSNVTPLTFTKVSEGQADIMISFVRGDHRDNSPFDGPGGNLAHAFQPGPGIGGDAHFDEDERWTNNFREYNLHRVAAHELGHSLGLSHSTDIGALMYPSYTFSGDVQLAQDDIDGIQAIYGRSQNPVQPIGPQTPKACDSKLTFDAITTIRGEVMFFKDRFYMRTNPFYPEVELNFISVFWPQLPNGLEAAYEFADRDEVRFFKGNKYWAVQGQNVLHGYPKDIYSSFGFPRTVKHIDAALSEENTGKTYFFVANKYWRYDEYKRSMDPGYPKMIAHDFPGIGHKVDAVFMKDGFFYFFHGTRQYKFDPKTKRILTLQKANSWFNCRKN
In words: Inhibition of MMP1 by fluorimetric assay. Summed up:
as §1

The target in a further data set is T2, Matrilysin (Homo sapiens, UniProt P09237).
T2 sequence (P09237 whole entry): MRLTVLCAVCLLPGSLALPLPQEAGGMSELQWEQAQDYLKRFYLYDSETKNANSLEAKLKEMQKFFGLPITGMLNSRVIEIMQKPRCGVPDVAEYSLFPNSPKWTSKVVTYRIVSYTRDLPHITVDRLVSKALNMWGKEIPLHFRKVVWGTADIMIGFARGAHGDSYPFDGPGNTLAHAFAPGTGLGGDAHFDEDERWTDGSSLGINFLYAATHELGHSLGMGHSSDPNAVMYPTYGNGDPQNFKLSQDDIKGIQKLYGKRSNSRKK
Nature of the data set: Inhibition of MMP7 by fluorimetric assay. Summed up: as §1

For data set [2], the target named is Macrophage metalloelastase (Homo sapiens, UniProt P39900). In words: Inhibition of MMP12 by fluorimetric assay. Put shortly: as §1

These results are taken from ChEMBL document CHEMBL1629518, “Structure-based approach to nanomolar, water soluble matrix metalloproteinases inhibitors (MMPIs)” (Eur J Med Chem, 2010).

Structures are written as SMILES. Values after ≈ are worked out from the molar mass of the structure shown.

What is called Ki is a measure of affinity in units of concentration, obtained from inhibition or displacement. The solubility is the dissolved amount per volume that the medium holds. A high value points to a readily soluble substance.

Macrophage metalloelastase, sequence (P39900 whole entry): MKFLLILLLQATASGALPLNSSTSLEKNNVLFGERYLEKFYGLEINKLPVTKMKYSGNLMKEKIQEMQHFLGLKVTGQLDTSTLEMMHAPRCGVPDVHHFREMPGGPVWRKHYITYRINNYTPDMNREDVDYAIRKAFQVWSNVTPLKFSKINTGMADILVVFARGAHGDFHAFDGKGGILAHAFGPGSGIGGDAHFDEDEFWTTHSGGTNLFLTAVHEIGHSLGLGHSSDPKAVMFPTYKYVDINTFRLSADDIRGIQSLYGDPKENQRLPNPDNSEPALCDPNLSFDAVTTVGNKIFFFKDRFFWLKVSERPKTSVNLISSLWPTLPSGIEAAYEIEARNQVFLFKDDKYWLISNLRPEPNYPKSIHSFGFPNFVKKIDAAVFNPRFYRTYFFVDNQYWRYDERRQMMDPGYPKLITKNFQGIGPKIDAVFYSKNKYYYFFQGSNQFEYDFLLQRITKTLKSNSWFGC
Neutrophil collagenase, sequence (P22894 whole entry, the tested form may be a part): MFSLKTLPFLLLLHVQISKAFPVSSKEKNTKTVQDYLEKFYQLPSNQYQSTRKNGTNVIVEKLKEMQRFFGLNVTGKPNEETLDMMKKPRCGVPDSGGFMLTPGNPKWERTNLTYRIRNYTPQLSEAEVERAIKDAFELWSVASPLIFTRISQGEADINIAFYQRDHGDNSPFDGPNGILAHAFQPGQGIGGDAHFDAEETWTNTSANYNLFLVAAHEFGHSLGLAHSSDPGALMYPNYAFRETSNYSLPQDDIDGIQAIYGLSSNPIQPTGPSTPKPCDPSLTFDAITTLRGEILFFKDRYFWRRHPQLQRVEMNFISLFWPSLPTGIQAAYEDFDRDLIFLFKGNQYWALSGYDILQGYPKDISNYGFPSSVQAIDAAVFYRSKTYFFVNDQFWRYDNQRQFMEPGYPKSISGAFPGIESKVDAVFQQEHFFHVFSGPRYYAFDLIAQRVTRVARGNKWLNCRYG

Turning to `COc1ccc(S(=O)(=O)N(CCO[C@@H]2O[C@H](CO)[C@@H](O)[C@H](O)[C@H]2O)CC(=O)NO)cc1`, the Ki at Neutrophil collagenase was found to be 9.1 nM; on Collagenase 3, 1.7 nM; on Interstitial collagenase it was 286 nM; on Matrilysin, 2000 nM. The solubility in data set [1] was found to be 20 mg/mL (≈ 42.9 mM).
With `COc1ccc(S(=O)(=O)N(CC(=O)NO)C[C@H](O)CO)cc1`, the Ki on Neutrophil collagenase came out at 24 nM; at Collagenase 3, 3.6 nM; in data set [2], 8 nM; at Interstitial collagenase it was 160 nM; at Matrilysin, 9000 nM. Also, in data set [1], the concentration in solution (solubility) came to 20 mg/mL (≈ 59.8 mM).
Turning to `COc1ccc(S(=O)(=O)N[C@@H](C(=O)NO)[C@@H](C)O)cc1`, the inhibition constant Ki on Neutrophil collagenase was 10 nM; at Collagenase 3 it was 2.9 nM; in data set [2] it was 11 nM; at Interstitial collagenase, 287 nM; at Matrilysin, 984 nM. The molecule further registered a solubility in data set [1] of 20 mg/mL (≈ 65.7 mM).
For the molecule `O=C(CN(CCO)S(=O)(=O)c1ccc(F)cc1)NO`, the Ki at Neutrophil collagenase came to 173 nM; at Collagenase 3, 46 nM; in data set [2], 40 nM; on Interstitial collagenase, 151 nM; at Matrilysin, 3000 nM. Besides, the concentration in solution in data set [1] (solubility) was 20 mg/mL (≈ 68.4 mM).
For the molecule `COc1ccc(S(=O)(=O)N(C[C@H](O)CO)[C@H](CO)C(=O)NO)cc1`, the Ki amounted to 8 nM at Neutrophil collagenase; 1.7 nM on Collagenase 3; 7 nM in data set [2]; 32 nM on Interstitial collagenase; 344 nM on Matrilysin. In data set [1], this molecule yielded a solubility of 20 mg/mL (≈ 54.9 mM).
As for `O=C(CN(C[C@H](O)CO)S(=O)(=O)c1ccc(-c2ccccc2)cc1)NO`, the Ki at Neutrophil collagenase came to 48 nM; on Collagenase 3 it was 18 nM; in data set [2], 60 nM; on Interstitial collagenase, 742 nM; on Matrilysin, 4000 nM. Further, in data set [1], the solubility was < 1 mg/mL.
Take `COc1ccc(S(=O)(=O)N(CCO)CC(=O)NO)cc1`: the Ki at Neutrophil collagenase came out at 13 nM; on Collagenase 3, 1 nM; in data set [2] it was 7.6 nM; at Interstitial collagenase, 128 nM; on Matrilysin, 1500 nM. The molecule further gave a solubility in data set [1] of 20 mg/mL (≈ 65.7 mM).
Turning to `O=C(CN(CCO)S(=O)(=O)c1ccc(-c2ccccc2)cc1)NO`, the Ki at Neutrophil collagenase amounted to 4.6 nM; on Collagenase 3, 2.7 nM; on Interstitial collagenase, 67 nM; on Matrilysin it was 1600 nM. The molecule further came in with a solubility in data set [1] of 20 mg/mL (≈ 57.1 mM).
For the molecule `COc1ccc(S(=O)(=O)N[C@H](CO)C(=O)NO)cc1`, the Ki at Neutrophil collagenase turned out to be 9 nM; on Collagenase 3 it was 2.2 nM; in data set [2], 6 nM; on Interstitial collagenase, 143 nM; at Matrilysin, 823 nM. The solubility in data set [1] stood at 20 mg/mL (≈ 68.9 mM).
As to `COc1ccc(S(=O)(=O)N(CC(=O)NO)CC(C)C)cc1`, the Ki at Neutrophil collagenase turned out to be 9 nM; at Collagenase 3 it was 3.1 nM; in data set [2], 4.3 nM; on Matrilysin, 13000 nM. This molecule also yielded a solubility in data set [1] of 20 mg/mL (≈ 63.2 mM).
